Reference: ChEMBL document CHEMBL1145845, “Acetogenins as selective inhibitors of the human ovarian 1A9 tumor cell line” (2003)
≈ marks a conversion by molar mass, not a printed value. Calls of active or inactive are those of the source.

Assays:
KB [1] = experiment: Effective dose required for inhibitory activity against KB-VIN human tumor cell line.; assay type: functional; details: read-out: ED50 (the source's name)
Outline: (§1)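 Human tumor lines were grown in RPMI-1640 with 25 mM HEPES, 0.25% sodium bicarbonate, 10% FBS and 100 µg/mL kanamycin. KB-VIN is a vincristine-resistant KB subline, and PTX10 is a 1A9 subline with mutated β-tubulin. Trypsinized cells (1500–7500/well) got compound from DMSO stock for 3 days continuous. Cells were fixed with cold 50% TCA, stained with 0.4% SRB, and read at 562 nm. ED50 is the 50% growth-reduction concentration; not active means ≤5% inhibition at the top concentration.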

HOS [2] = experiment: Effective dose required for inhibitory activity against HOS human tumor cell line; Not active; assay type: functional, cell-based; outline: as §1
SK-MEL-2 [3] = experiment: Effective dose required for inhibitory activity against SK-MEL-2 human tumor cell line.; assay type: functional; details: read-out: ED50 (the source's name); outline: as §1
PC-3 [4] = experiment: Effective dose required for inhibitory activity against PC-3 human tumor cell line.; assay type: functional; details: read-out: ED50 (the source's name); outline: as §1
HCT-8 = experiment: Effective dose required for inhibitory activity against HCT-8 human tumor cell line.; assay type: functional; details: read-out: ED50 (the source's name); outline: as §1
MCF7 [5] = experiment: Effective dose required for inhibitory activity against MCF-7 human tumor cell line.; assay type: functional; details: read-out: ED50 (the source's name); outline: as §1
CAKI-1 [6] = experiment: Effective dose required for inhibitory activity against CAK1 human tumor cell line; Not active; assay type: functional, cell-based; outline: as §1
1A9/ptx-10 [7] = experiment: Percent inhibition against PTX10 human tumor cell line at >10 ug/mL; assay type: functional
1A9 [8] = experiment: Effective dose required for inhibitory activity against 1A9 human tumor cell line.; assay type: functional; details: read-out: ED50 (the source's name); outline: as §1
A549 [9] = experiment: Effective dose required for inhibitory activity against A549 human tumor cell line.; assay type: functional; details: read-out: ED50 (the source's name); outline: as §1
KB [10] = experiment: Effective dose required for inhibitory activity against KB human tumor cell line.; assay type: functional; details: read-out: ED50 (the source's name); outline: as §1
MCF7 [11] = experiment: Percent inhibition against MCF-7 human tumor cell line at <5 ug/mL; assay type: functional
1A9/ptx-10 [12] = experiment: Effective dose required for inhibitory activity against PTX10 human tumor cell line; assay type: functional; details: read-out: ED50 (the source's name); outline: as §1
HOS [13] = experiment: Effective dose required for inhibitory activity against HOS human tumor cell line.; assay type: functional; details: read-out: ED50 (the source's name); outline: as §1
CAKI-1 [14] = experiment: Effective dose required for inhibitory activity against CAK1 human tumor cell line; assay type: functional; details: read-out: ED50 (the source's name); outline: as §1
SK-MEL-2 [15] = experiment: Effective dose required for inhibitory activity against SK-MEL-2 human tumor cell line; Not active; assay type: functional, cell-based; outline: as §1
1A9 [16] = experiment: Percent inhibition against 1A9 human tumor cell line at <0.00008 ug/mL; assay type: functional
PC-3 [17] = experiment: Effective dose required for inhibitory activity against PC-3 human tumor cell line; Not active; assay type: functional, cell-based; outline: as §1
A549 [18] = experiment: Effective dose required for inhibitory activity against A549 human tumor cell line; Not active; assay type: functional, cell-based; outline: as §1
1A9 [19] = experiment: Percent inhibition against 1A9 human tumor cell line at >10 ug/mL; assay type: functional
1A9 [20] = experiment: Percent inhibition against 1A9 human tumor cell line at 0.10 ug/mL; assay type: functional
Outline: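 Human ovarian 1A9 cells grown in RPMI-1640 with 25 mM HEPES, 0.25% sodium bicarbonate, 10% FBS and 100 µg/mL kanamycin. Freshly trypsinized cells seeded at 1500–7500/well; compound added from DMSO-diluted stock; 3-day continuous exposure. Cells fixed with cold 50% TCA, stained with 0.4% SRB, dye solubilized, A562 read. Percent growth inhibition given where <50% at highest concentration.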

SMILES	EC50 (KB [1]) [µg/mL]	NA (HOS [2])	EC50 (SK-MEL-2 [3]) [µg/mL]	EC50 (PC-3 [4]) [µg/mL]	EC50 (HCT-8) [µg/mL]	EC50 (MCF7 [5]) [µg/mL]	NA (CAKI-1 [6])	Inhibition (1A9/ptx-10 [7]) [%]	EC50 (1A9 [8]) [µg/mL]	EC50 (A549 [9]) [µg/mL]	EC50 (KB [10]) [µg/mL]	Inhibition (MCF7 [11]) [%]	EC50 (1A9/ptx-10 [12]) [µg/mL]	EC50 (HOS [13]) [µg/mL]	EC50 (CAKI-1 [14]) [µg/mL]	NA (SK-MEL-2 [15])	other results
CCCCCCCCCCCC[C@@H](O)[C@H]1CC[C@H]([C@H](O)CCCCC(=O)CCCCCCCC2=C[C@H](C)OC2=O)O1	> 20	inactive	> 20	> 20	> 20	9.5 (≈ 16.4 µM)	inactive	31	0.76 (≈ 1.31 µM)	> 20	> 20						
CCCCCCCCCCCC[C@@H](O)[C@H]1CC[C@H]([C@H](O)CCCCC(O)CCCCCCCC2=C[C@H](C)OC2=O)O1 (some centres not stated)	12.5 (≈ 21.5 µM)		14.2 (≈ 24.4 µM)	8.1 (≈ 13.9 µM)	10.8 (≈ 18.6 µM)				0.1 (≈ 0.172 µM)	9.8 (≈ 16.9 µM)	7.6 (≈ 13.1 µM)	55	5 (≈ 8.61 µM)	9.8 (≈ 16.9 µM)	13.9 (≈ 23.9 µM)		
CCCCCCCCCCCC[C@@H](O)[C@H]1CC[C@H]([C@H](O)CCCC[C@H](O)CCCCC[C@@H](O)CC2=CC(C)OC2=O)O1 (some centres not stated) [ANNONACIN]	10.3 (≈ 17.3 µM)		13.8 (≈ 23.1 µM)	8.2 (≈ 13.7 µM)	7.9 (≈ 13.2 µM)				0.07 (≈ 0.117 µM)	7.8 (≈ 13.1 µM)	7.5 (≈ 12.6 µM)	62	6 (≈ 10.1 µM)	8.2 (≈ 13.7 µM)	9.8 (≈ 16.4 µM)		
CCCCCCCCCCCC[C@@H](O)[C@H]1CC[C@H]([C@H](O)CCCCCC(O)CCCC[C@@H](O)CC2=C[C@H](C)OC2=O)O1 (some centres not stated)	17 (≈ 28.5 µM)		13.1 (≈ 21.9 µM)	7.8 (≈ 13.1 µM)	14.2 (≈ 23.8 µM)				0.5 (≈ 0.838 µM)	12 (≈ 20.1 µM)	11.8 (≈ 19.8 µM)	57	9.3 (≈ 15.6 µM)	13.1 (≈ 21.9 µM)	16.3 (≈ 27.3 µM)		
CCCCCC[C@@H](O)CCC[C@H](O)[C@@H]1CC[C@@H]([C@H](O)CC[C@@H](O)[C@@H]2CC[C@@H](CCCCCCCCCC3=C[C@@H](C)OC3=O)O2)O1 [Squamostatin-A]	> 20			> 20	> 20	8 (≈ 12.5 µM)		40	0.0087 (≈ 0.0136 µM)	> 20	> 20			> 20	> 20	inactive	
CCCCCCCCCC[C@@H](O)[C@@H]1CC[C@@H]([C@@H]2CC[C@@H]([C@H](O)CCCCCCCCCC(O)CC3=CC(C)OC3=O)O2)O1 (some centres not stated) [BULLATACIN]	16.1 (≈ 26.4 µM)		17.1 (≈ 28.1 µM)	14.3 (≈ 23.5 µM)	14.9 (≈ 24.5 µM)	8.4 (≈ 13.8 µM)				13.3 (≈ 21.8 µM)	10 (≈ 16.4 µM)		8 (≈ 13.1 µM)	11.9 (≈ 19.5 µM)	16.8 (≈ 27.6 µM)		Inhibition (1A9 [16]): 55%
CCCCCCCCCCCC[C@@H](O)[C@H]1CC[C@H]([C@H](O)CCCCCCCCCCCCC2=C[C@H](C)OC2=O)O1 [REL-SOLAMIN]	> 20				> 20	> 20	inactive	18	7.8 (≈ 13.8 µM)	> 20	> 20			> 20		inactive	NA (PC-3 [17]): inactive
CCCCCCCCCCCC[C@H](O)[C@@H]1CC[C@@H]([C@@H](O)CCCCC(=O)CCCCCC2CC(CC(C)=O)C(=O)O2)O1 (some centres not stated) [ISOANNONACINONE]	> 20	inactive		> 20	> 20	> 20	inactive	19	2.2 (≈ 3.7 µM)	> 20	> 20					inactive	
CCCCC/C=C\CCC(O)C(O)CCCC[C@@H](O)[C@@H]1CC[C@@H](CCCCCCCCCCCCC2=C[C@H](C)OC2=O)O1 (some centres not stated)	> 20	inactive		> 20	> 20	> 20	inactive	13			> 20					inactive	NA (A549 [18]): inactive; Inhibition (1A9 [19]): 39%
CCCCCCCCC[C@H](O)[C@@H]1CC[C@H]([C@H]2CC[C@@H](CCCCCCCCCC[C@H](O)CC3=C[C@H](C)OC3=O)O2)O1	> 20			> 20	> 20	> 20	inactive	23		> 20	> 20			> 20		inactive	inhibition at 0.1 µg/mL (1A9 [20]): 47%
CCCCCCCCCCCC[C@@H](O)[C@H]1CC[C@H]([C@H](O)CCCCCCCCCC[C@@H](O)CC2=C[C@H](C)OC2=O)O1 [MURISOLIN]	> 20	inactive	> 20	> 20	> 20	> 20		21	0.96 (≈ 1.65 µM)		> 20				> 20		NA (A549 [18]): inactive
CCCCCCCCCCCC[C@H](O)[C@@H]1CC[C@@H]([C@@H](O)CCCCCCC(O)CCCCC[C@@H](O)CC2=C[C@H](C)OC2=O)O1 (some centres not stated) [ANNOMONTACIN]	13.7 (≈ 21.9 µM)		14.1 (≈ 22.6 µM)	9.2 (≈ 14.7 µM)	13.7 (≈ 21.9 µM)				0.078 (≈ 0.125 µM)	11.8 (≈ 18.9 µM)	9.2 (≈ 14.7 µM)	51	6.8 (≈ 10.9 µM)	14.1 (≈ 22.6 µM)	15.3 (≈ 24.5 µM)		
